Data as given in ChEMBL document CHEMBL4402595, “Discovery of Orally Bioavailable Chromone Derivatives as Potent and Selective BRD4 Inhibitors: Scaffold Hopping, Optimization, and Pharmacological Evaluation” (J Med Chem, 2020).
The source made the active and inactive calls. The calls are words filed in the database; no cut-off is given here.

Columns and labels:
[1] = Half life in Sprague-Dawley rat at 10 mg/kg, iv measured after 2 to 26 hrs; assay type: ADME, organism-based; settings: in vivo
[2] = AUC (0 to t) in Sprague-Dawley rat at 10 mg/kg, iv measured after 2 to 26 hrs; assay type: ADME, organism-based; settings: in vivo
[3] = Total clearance in Sprague-Dawley rat at 10 mg/kg, iv measured after 2 to 26 hrs; assay type: ADME, organism-based; settings: in vivo
Summary of the method: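 Male Sprague-Dawley rats received a single dose either intravenously (10 mg/kg) or orally. Plasma concentration–time curves were followed after each route. Total clearance (CL) came from the i.v. arm, and oral bioavailability (F) was derived by comparing the p.o. and i.v. profiles.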

[4] = Half life in Sprague-Dawley rat at 20 mg/kg, po measured after 2 to 26 hrs; assay type: ADME, organism-based; settings: in vivo
[5] = Cmax in Sprague-Dawley rat at 20 mg/kg, po measured after 2 to 26 hrs; assay type: ADME, organism-based; set-up: dose 20 mg/kg, route oral; settings: in vivo
[6] = AUC (0 to t) in Sprague-Dawley rat at 20 mg/kg, po measured after 2 to 26 hrs; assay type: ADME, organism-based; settings: in vivo
[7] = Aqueous solubility in water incubated at 25 degC for 24 hrs by HPLC analysis; assay type: physicochemical; settings: buffer
Summary of the method: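 Compound suspension was shaken at 25 °C for 24 h, then centrifuged and the supernatant filtered. Supernatant was quantified by C18 reverse-phase HPLC against a one-point calibration of a known concentration.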

[8] = test system: Mus musculus; experiment: Antiinflammatory activity in C57BL6/J mouse model of TLR3-induced acute airway inflammation assessed as inhibition of neutrophilic inflammation around small and medium-sized airways at 10 mg/kg, ip pre-treated 1 day before poly(I:C) stimulation followed by compound re-dosing at 10 mg/kg, ip before another poly(I:C) stimulation and measured after 1 day post last poly(I:C) stimulation by …; assay type: functional
[9] = test system: Mus musculus; experiment: Antiinflammatory activity in C57BL6/J mouse model of TLR3-induced acute airway inflammation assessed as inhibition of neutrophilic inflammation around small and medium-sized airways at 10 mg/kg, po pre-treated 1 day before poly(I:C) stimulation followed by compound re-dosing at 10 mg/kg, po before another poly(I:C) stimulation and measured after 1 day post last poly(I:C) stimulation by …; assay type: functional
[10] = test system: Mus musculus; experiment: (§1) Antiinflammatory activity in C57BL6/J mouse model of TLR3-induced acute airway inflammation assessed as inhibition of elevated total cells in BALF at 10 mg/kg, ip pre-treated 1 day before poly(I:C) stimulation followed by compound re-dosing at 10 mg/kg, ip before another poly(I:C) stimulation and measured after 1 day post last poly(I:C) stimulation; assay type: functional, organism-based
Summary of the method: (§2)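 Male C57BL/6J mice, 12 weeks old, 5 per group, dosed 10 mg/kg one day before and again immediately before intranasal poly(I:C) (300 μg/50 μL PBS). BALF was collected 1 day later. Total viable cells were counted by trypan blue with a hemocytometer. Neutrophils were counted as a differential of 300 cells on Wright-Giemsa stained cytospins.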

[11] = test system: Mus musculus; experiment: as §1, with “po” for “ip”; assay type: functional, organism-based; summary of the method: as §2
[12] = test system: Mus musculus; experiment: as §1, with “neutrophils” for “total cells”, “po” for “ip”; assay type: functional, organism-based; summary of the method: as §2
[13] = test system: Mus musculus; experiment: (§3) Antiinflammatory activity in C57BL6/J mouse model of TLR3-induced acute airway inflammation assessed as inhibition of elevated IL-6 levels in BALF at 10 mg/kg, ip pre-treated 1 day before poly(I:C) stimulation followed by compound re-dosing at 10 mg/kg, ip before another poly(I:C) stimulation and measured after 1 day post last poly(I:C) stimulation by cytokine Bio-Plex assay; assay type: functional, organism-based
Summary of the method: (§4)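 Male C57BL/6J mice, 12 weeks old, 5 per group, dosed 10 mg/kg the day before and again immediately before intranasal poly(I:C) (300 μg in 50 μL PBS). BALF was collected 1 day later by two 1 mL PBS lavages and centrifuged at 800 × g for 5 min at 4 °C. Supernatant cytokines were measured by multiplex bead immunoassay against recombinant standards in triplicate.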

[14] = test system: Mus musculus; experiment: as §3, with “po” for “ip”; assay type: functional, organism-based; summary of the method: as §4
[15] = test system: Mus musculus; experiment: as §3, with “KC” for “IL-6”; assay type: functional, organism-based; summary of the method: as §4
[16] = test system: Mus musculus; experiment: as §3, with “KC” for “IL-6”, “po” for “ip”; assay type: functional, organism-based; summary of the method: as §4
[17] = test system: Mus musculus; experiment: as §3, with “MCP1” for “IL-6”; assay type: functional, organism-based; summary of the method: as §4
[18] = test system: Mus musculus; experiment: as §3, with “RANTES” for “IL-6”; assay type: functional, organism-based; summary of the method: as §4
[19] = test system: Mus musculus; experiment: as §3, with “RANTES” for “IL-6”, “po” for “ip”; assay type: functional, organism-based; summary of the method: as §4
[20] = test system: Mus musculus; experiment: as §1, with “IL6 gene expression” for “total cells”, “lung” for “BALF”; assay type: functional, organism-based
Summary of the method: (§5)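 Male C57BL/6J mice, 12 weeks old, 5 per group, dosed 10 mg/kg one day before challenge and again immediately before intranasal poly(I:C) (300 μg in 50 μL PBS). Controls were vehicle alone and poly(I:C) alone. Lungs were taken 1 day later. Gene expression in lung tissue was measured by qRT-PCR, normalized to PPIA.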

[21] = test system: Mus musculus; experiment: as §1, with “IL6 gene expression” for “total cells”, “lung” for “BALF”, “po” for “ip”; assay type: functional, organism-based; summary of the method: as §5
[22] = test system: Mus musculus; experiment: as §1, with “KC gene expression” for “total cells”, “lung” for “BALF”, “po” for “ip”; assay type: functional, organism-based; summary of the method: as §5
[23] = test system: Mus musculus; experiment: as §1, with “ISG54 gene expression” for “total cells”, “lung” for “BALF”, “po” for “ip”; assay type: functional, organism-based; summary of the method: as §5
[24] = test system: Mus musculus; experiment: as §1, with “CIG5 gene expression” for “total cells”, “lung” for “BALF”; assay type: functional, organism-based; summary of the method: as §5
[25] = test system: Mus musculus; experiment: as §1, with “CIG5 gene expression” for “total cells”, “lung” for “BALF”, “po” for “ip”; assay type: functional, organism-based; summary of the method: as §5
[26] = test system: Mus musculus; experiment: In-vivo inhibition of BRD4 in C57BL6/J mouse model of TLR3-induced acute airway inflammation assessed as reduction in H3K122Ac levels in lung at 10 mg/kg, po pre-treated 1 day before poly(I:C) stimulation followed by compound re-dosing at 10 mg/kg, po before another poly(I:C) stimulation and measured after 1 day post last poly(I:C) stimulation by immunofluorescence staining; assay type: functional, organism-based
Summary of the method: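 Male C57BL/6J mice, 5 per group, dosed 10 mg/kg before and again at intranasal poly(I:C) challenge (300 μg). Lungs were taken 1 day later, paraffin sections made, and antigen retrieved at pH 9.0. Sections were stained with anti-acetyl-H3K122 and an Alexa 568 secondary with DAPI, imaged by confocal at 63×, and total fluorescence reported as fold change.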

half-life [1] [h] | AUC(0-t) [2] [ng·h/mL] | clearance [3] [mL/min/kg] | half-life [4] [h] | Cmax [5] [ng/mL] | AUC(0-t) [6] [ng·h/mL] | solubility [7] [mg/mL] | Structure (SMILES) | inhibition in vivo at 10 mg/kg [8] [%] | inhibition in vivo at 10 mg/kg [9] [%] | inhibition [10] | inhibition [11] | inhibition [12] | inhibition [13] | inhibition [14] | inhibition [15] | inhibition [16] | inhibition [17] | inhibition [18] | inhibition [19] | inhibition [20] | further results
3.5 | 6760 | 24.7 | 2.4 | 575 | 5170 | > 50 | COc1cc(OC)c2c(=O)cc(-c3cc(C)c(OC[C@H](O)CN4CCCCC4)c(C)c3)oc2c1 | 100 | 100 | Active | Active | Active | Active | Active | Active | Active | Active | Active | Active | Active | inhibition [21]: Active; inhibition [22]: Active; inhibition [23]: Active; inhibition [24]: Active; inhibition [25]: Active; inhibition [26]: Active
4.1 | 7030 | 24.7 | 2.8 | 606 | 4970 | > 50 | COc1cc(OC)c2c(=O)cc(-c3cc(C)c(OC[C@H](O)CN4CCN(C)CC4)c(C)c3)oc2c1 | 100 | 100 | Active | Active | Active | Active | Active | Active | Active | Active | Active | Active | Active | inhibition [21]: Active; inhibition [22]: Active; inhibition [23]: Active; inhibition [24]: Active; inhibition [25]: Active; inhibition [26]: Active
